According to PMC11671551 (Cancer Chemotherapy and Pharmacology, 2024):
Where two headings read alike, the source gives them in different places.

Assays:
[1] = format: in vivo, human; settings: for Serum concentration, mean: trough
How it was run: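 mRCC patients recruited prospectively (March 2020–January 2022) on oral sunitinib, 2 weeks on/1 week off, with physician-set dose. Blood (5 mL) was drawn at outpatient visits 7–14 days into each cycle, 24 h post-dose or just before the next dose. It was spun at 1,500 ×g, 4 °C, 10 min, and the serum stored at -25 °C. Parent drug, N-desethyl and N-oxide were quantified by LC-MS/MS (LLOQ 2.5, 2.5, 0.1 ng/mL). Concentration/dose ratios were correlated with treatment duration by Pearson.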

[2] = Adverse events in mRCC patients receiving long-term sunitinib; format: in vivo, human
[3] = population pharmacokinetic analysis, patient weighing 100 kg; cited from earlier work
[4] = Pt1, maintenance dose 25 mg, 421–630 days after initiation
[5] = Pt1, maintenance dose 25 mg, 631–840 days after initiation
[6] = Pt1, maintenance dose 25 mg, 841–1050 days after initiation
[7] = Pt1, maintenance dose 25 mg, 1051–1260 days after initiation
[8] = Pt1, maintenance dose 25 mg, 1261–1470 days after initiation
[9] = Pt2, maintenance dose 25 mg, 631–840 days after initiation
[10] = Pt2, maintenance dose 25 mg, 841–1050 days after initiation
[11] = Pt3, maintenance dose 25 mg, 1051–1260 days after initiation
[12] = Pt3, maintenance dose 25 mg, 1261–1470 days after initiation
[13] = Pt3, maintenance dose 25 mg, 1471–1680 days after initiation
[14] = Pt3, maintenance dose 25 mg, 1681–1890 days after initiation
[15] = Pt4, maintenance dose 25 mg, 1891–2100 days after initiation
[16] = Pt5, maintenance dose 37.5 mg, 1261–1470 days after initiation
[17] = Pt5, maintenance dose 37.5 mg, 1471–1680 days after initiation
[18] = Pt5, maintenance dose 37.5 mg, 1681–1890 days after initiation
[19] = Pt6, maintenance dose 50 mg, 0–210 days after initiation
[20] = Pt6, maintenance dose 50 mg, 211–420 days after initiation
[21] = Pt6, maintenance dose 50 mg, 421–630 days after initiation
[22] = Pt7, maintenance dose 25 mg, 0–210 days after initiation
[23] = sunitinib C/D decreased group (n=3)
[24] = sunitinib C/D non-decreased group (n=4)
[25] = after follow-up, sunitinib C/D decreased group (n=3)
[26] = after follow-up, sunitinib C/D non-decreased group (n=4)
[27] = baseline, sunitinib C/D decreased group (n=3)
[28] = baseline, sunitinib C/D non-decreased group (n=4)

Q: With CCN(CC)CCNC(=O)c1c(C)[nH]c(/C=C2\C(=O)Nc3ccc(F)cc32)c1C [Sunitinib, sunitinib, reference compound] as the compound, how does the “Pearson's correlation coefficient r between C/D ratio and treatment duration” value ([1]; Pt1) read?
A: -0.608

Q: And the “Serum concentration, mean” value [1, 4]?
A: 44.0 ng/mL

Q: What about the “Serum concentration, mean” value [1, 5] of the same compound?
A: 48.3 ng/mL

Q: What about the “Serum concentration, mean” value [1, 6] of the same compound?
A: 41.2 ng/mL

Q: And the “Serum concentration, mean” value [1, 7]?
A: 33.1 ng/mL

Q: And the “Serum concentration, mean” value [1, 8]?
A: 26.2 ng/mL

Q: And the “Pearson's correlation coefficient r between C/D ratio and treatment duration” value ([1]; Pt2)?
A: -0.555

Q: What about the “Serum concentration, mean” value [1, 9] of the same compound?
A: 86.7 ng/mL

Q: And the “Serum concentration, mean” value [1, 10]?
A: 73.5 ng/mL

Q: What about the “Serum concentration, mean” value [1, 11] of the same compound?
A: 59.5 ng/mL

Q: And the “Serum concentration, mean” value [1, 12]?
A: 54.9 ng/mL

Q: And the “Serum concentration, mean” value [1, 13]?
A: 64.1 ng/mL

Q: And the “Serum concentration, mean” value [1, 14]?
A: 54.1 ng/mL

Q: What about the “Serum concentration, mean” value [1, 15] of the same compound?
A: 54.5 ng/mL

Q: And the “Serum concentration, mean” value [1, 16]?
A: 42.2 ng/mL

Q: And the “Serum concentration, mean” value [1, 17]?
A: 44.7 ng/mL

Q: And the “Serum concentration, mean” value [1, 18]?
A: 39.4 ng/mL

Q: And the “Pearson's correlation coefficient r between C/D ratio and treatment duration” value ([1]; Pt6)?
A: -0.590

Q: What about the “Serum concentration, mean” value [1, 19] of the same compound?
A: 71.0 ng/mL

Q: What about the “Serum concentration, mean” value [1, 20] of the same compound?
A: 65.8 ng/mL

Q: What about the “Serum concentration, mean” value [1, 21] of the same compound?
A: 37.5 ng/mL

Q: And the “Serum concentration, mean” value [1, 22]?
A: 31.1 ng/mL

Q: And the “Patients with grade 2 or higher anorexia” value ([2]; all 7 patients, five patients)?
A: 71.4%

Q: And the “Patients with anorexia (any grade)” value ([2]; all 7 patients, six patients)?
A: 85.7%

Q: What about the “Anorexia Grade 0, number of patients” value [2, 23] of the same compound?
A: 1 n

Q: What about the “Anorexia Grade 1, number of patients” value [2, 23] of the same compound?
A: 0 n

Q: What about the “Anorexia Grade 2, number of patients” value [2, 23] of the same compound?
A: 1 n

Q: What about the “Anorexia Grade 3, number of patients” value [2, 23] of the same compound?
A: 1 n

Q: What about the “Diarrhea Grade 0, number of patients” value [2, 23] of the same compound?
A: 2 n

Q: And the “Diarrhea Grade 1, number of patients” value [2, 23]?
A: 1 n

Q: And the “Anorexia Grade 0, number of patients” value [2, 24]?
A: 0 n

Q: And the “Anorexia Grade 1, number of patients” value [2, 24]?
A: 1 n

Q: And the “Anorexia Grade 2, number of patients” value [2, 24]?
A: 2 n

Q: And the “Anorexia Grade 3, number of patients” value [2, 24]?
A: 1 n

Q: What about the “Diarrhea Grade 0, number of patients” value [2, 24] of the same compound?
A: 2 n

Q: And the “Diarrhea Grade 1, number of patients” value [2, 24]?
A: 2 n

Q: What about the “Maximum variation in Vd/F” value [3] of the same compound?
A: 14%

Q: With CCNCCNC(=O)c1c(C)[nH]c(/C=C2\C(=O)Nc3ccc(F)cc32)c1C [N-desethyl sunitinib] as the compound, how does the “Pearson's correlation coefficient r between C/D ratio and treatment duration” value ([1]; Pt1) read?
A: -0.282

Q: And the “Serum concentration, mean” value [1, 4]?
A: 9.0 ng/mL

Q: And the “Serum concentration, mean” value [1, 5]?
A: 11.0 ng/mL

Q: And the “Serum concentration, mean” value [1, 6]?
A: 10.4 ng/mL

Q: And the “Serum concentration, mean” value [1, 7]?
A: 9.6 ng/mL

Q: And the “Serum concentration, mean” value [1, 8]?
A: 6.9 ng/mL

Q: And the “Pearson's correlation coefficient r between C/D ratio and treatment duration” value ([1]; Pt2)?
A: -0.500

Q: What about the “Serum concentration, mean” value [1, 9] of the same compound?
A: 22.7 ng/mL

Q: What about the “Serum concentration, mean” value [1, 10] of the same compound?
A: 20.9 ng/mL

Q: What about the “Serum concentration, mean” value [1, 11] of the same compound?
A: 13.2 ng/mL

Q: And the “Serum concentration, mean” value [1, 12]?
A: 12.5 ng/mL

Q: And the “Serum concentration, mean” value [1, 13]?
A: 15.5 ng/mL

Q: And the “Serum concentration, mean” value [1, 14]?
A: 14.6 ng/mL

Q: And the “Serum concentration, mean” value [1, 15]?
A: 11.0 ng/mL

Q: What about the “Serum concentration, mean” value [1, 16] of the same compound?
A: 12.6 ng/mL

Q: What about the “Serum concentration, mean” value [1, 17] of the same compound?
A: 12.1 ng/mL

Q: And the “Serum concentration, mean” value [1, 18]?
A: 14.7 ng/mL

Q: What about the “Serum concentration, mean” value [1, 19] of the same compound?
A: 30.4 ng/mL

Q: And the “Serum concentration, mean” value [1, 20]?
A: 27.7 ng/mL

Q: And the “Serum concentration, mean” value [1, 21]?
A: 30.4 ng/mL

Q: What about the “Serum concentration, mean” value [1, 22] of the same compound?
A: 17.8 ng/mL

Q: And the “N-desethyl sunitinib/sunitinib concentration ratio, median (min–max)” value [1, 25]?
A: 0.29 (0.26–0.63)

Q: And the “N-desethyl sunitinib/sunitinib concentration ratio, median (min–max)” value [1, 26]?
A: 0.30 (0.16–0.54)

Q: And the “N-desethyl sunitinib/sunitinib concentration ratio, median (min–max)” value [1, 27]?
A: 0.28 (0.23–0.46)

Q: What about the “N-desethyl sunitinib/sunitinib concentration ratio, median (min–max)” value [1, 28] of the same compound?
A: 0.30 (0.19–0.44)

Q: Which “Pearson's correlation coefficient r between C/D ratio and treatment duration” value ([1]; Pt1) does the source give for CC[N+]([O-])(CC)CCNC(=O)c1c(C)[nH]c(/C=C2\C(=O)Nc3ccc(F)cc32)c1C [Sunitinib N-oxide, sunitinib N-oxide] here?
A: -0.756

Q: And the “Serum concentration, mean” value [1, 4]?
A: 0.68 ng/mL

Q: What about the “Serum concentration, mean” value [1, 5] of the same compound?
A: 0.59 ng/mL

Q: What about the “Serum concentration, mean” value [1, 6] of the same compound?
A: 0.40 ng/mL

Q: And the “Serum concentration, mean” value [1, 7]?
A: 0.29 ng/mL

Q: And the “Serum concentration, mean” value [1, 8]?
A: 0.10 ng/mL

Q: What about the “Pearson's correlation coefficient r between C/D ratio and treatment duration” value ([1]; Pt2) of the same compound?
A: -0.838

Q: What about the “Serum concentration, mean” value [1, 9] of the same compound?
A: 1.10 ng/mL

Q: And the “Serum concentration, mean” value [1, 10]?
A: 0.71 ng/mL

Q: What about the “Serum concentration, mean” value [1, 11] of the same compound?
A: 0.99 ng/mL

Q: And the “Serum concentration, mean” value [1, 12]?
A: 0.58 ng/mL

Q: And the “Serum concentration, mean” value [1, 13]?
A: 0.53 ng/mL

Q: What about the “Serum concentration, mean” value [1, 14] of the same compound?
A: 0.32 ng/mL

Q: What about the “Serum concentration, mean” value [1, 15] of the same compound?
A: 1.35 ng/mL

Q: And the “Serum concentration, mean” value [1, 16]?
A: 0.56 ng/mL

Q: What about the “Serum concentration, mean” value [1, 17] of the same compound?
A: 0.57 ng/mL

Q: What about the “Serum concentration, mean” value [1, 18] of the same compound?
A: 0.36 ng/mL

Q: And the “Pearson's correlation coefficient r between C/D ratio and treatment duration” value ([1]; Pt6)?
A: -0.752

Q: What about the “Serum concentration, mean” value [1, 19] of the same compound?
A: 0.56 ng/mL

Q: And the “Serum concentration, mean” value [1, 20]?
A: 0.55 ng/mL

Q: What about the “Serum concentration, mean” value [1, 21] of the same compound?
A: 0.17 ng/mL

Q: And the “Serum concentration, mean” value [1, 22]?
A: 0.24 ng/mL

Q: And the “Sunitinib N-oxide/sunitinib concentration ratio, median (min–max)” value [1, 25]?
A: 0.004 (0.004–0.009)

Q: What about the “Sunitinib N-oxide/sunitinib concentration ratio, median (min–max)” value [1, 26] of the same compound?
A: 0.006 (0.004–0.029)

Q: And the “Sunitinib N-oxide/sunitinib concentration ratio, median (min–max)” value [1, 27]?
A: 0.013 (0.010–0.021)

Q: What about the “Sunitinib N-oxide/sunitinib concentration ratio, median (min–max)” value [1, 28] of the same compound?
A: 0.016 (0.014–0.026)
